According to PubChem BioAssay:
Values joined by “and” are separate entries in the source; they are usually repeats but may differ in a detail not shown here. Identical values can stand only once. Active and inactive are the calls of the source.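 Rule for the calls, unless noted: active = viability at or below 30% in both replicate assays; inconclusive = viability at or below 30% in just one of the two assays; inactive = the rest.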

How the values were obtained:
[1] = target: Pantothenate synthetase (Mycobacterium tuberculosis (strain ATCC 25618 / H37Rv)) (UniProt P9WIL5); assay: Recombinant Mtb pantothenate synthetase (PanC) inhibitors, coupled enzyme, confirmatory (AID 375; call rule not given here;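 note: 0% = full reaction with vehicle and 100% = no enzyme background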); conditions: coupled enzyme assay; at 10 µM, stronger effect = higher value
[2] = reducers of endogenous Her2 protein level, primary screen, SKBR3 breast tumor cells, AlphaScreen, ATP viability (AID 461;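 active = Her2 level under about 52% in both replicate screens, with viability over 70% of control, limit read from the data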;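 for Her2 level: lower value means less Her2 protein in the cells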;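 for viability: percent of carrier control wells set as 100% viability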); conditions: 18-24 h, measured here: SKBR3 viability, ATP luminescence, at 10 µM
[3] = target: Receptor tyrosine-protein kinase erbB-2 (Homo sapiens) (UniProt P04626); assay: as above; conditions: 18-24 h, at 10 µM, stronger effect = lower value
[4] = SK-BR-3 cell growth inhibitors, pilot screen, 24 h, human (AID 572;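 active = viability at or below 10% of carrier control in both of two separate runs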;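 note: compound exposure lasted between 18 and 24 h rather than exactly 24 h; 100% = carrier-treated control wells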); conditions: SK-BR-3 viability, CellTiter-Glo luminescence, at 10 µM, stronger effect = lower value
[5] = HUVEC growth inhibition – cell-based, human, primary screen (AID 575); conditions: HUVEC proliferation, CellTiter-Glo luminescence, 72 h; at 10 µM; stronger effect = lower value;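 note: 100% = median of untreated cell wells with 0.1% DMSO on each plate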
Outline: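 Test system – primary HUVEC, no more than 12 passages · Dosing – one dose, 10 µM final, 0.1% DMSO · Times – 72 h treatment at 37 °C · Measured by – ATP-based CellTiter-Glo luminescent read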

[6] = growth inhibitors of H69AR lung tumor, primary screen, human, duplicate replicates (AID 580;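 active = viability at or under a set limit in both replicates, limit being median viability minus 3 SD, cut at about 48% in these data, passing the limit was not always enough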;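 note: 100% = mean luminescence of untreated wells and 0% = no signal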); conditions: H69AR lung tumor cells viability, ATP luminescence, 72 h; at 10 µM; stronger effect = lower value
[7] = reversal of MRP1-mediated doxorubicin resistance, pilot screen, H69AR cells, doxorubicin co-treatment (AID 601;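 active = viability loss from added drug above about 55%, and viability with drug at most 40%, in both replicates, limit read from the data, passing the limit was not always enough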); conditions: CellTiter-Glo, 72 h, at 10 µM; for differential viability (reversal): stronger effect = higher value
[8] = 384-well plate pilot, post-Golgi transport modulator project, inhibition of yeast transport mutant growth (AID 636; in the data active = inhibition above about 31%); conditions: absorbance 615 nm, about 18 h, stronger effect = higher value
[9] = growth suppression of yeast trafficking mutant, preliminary HTS, modulators of trafficking downstream of Golgi apparatus project, 1536-format plate, OD 615 nm (AID 637; in the data active = inhibition above about 30%); conditions: yeast transport mutant growth, absorbance 615 nm, 18 h; stronger effect = higher value
[10] = H69AR cells + 2 uM doxorubicin, measured here: viability with 2 uM doxorubicin, stronger effect = lower value
[11] = H69AR cells, compound alone cytotoxicity

Chain of Receptor tyrosine-protein kinase erbB-2 (Homo sapiens) (P04626 whole entry, looked up): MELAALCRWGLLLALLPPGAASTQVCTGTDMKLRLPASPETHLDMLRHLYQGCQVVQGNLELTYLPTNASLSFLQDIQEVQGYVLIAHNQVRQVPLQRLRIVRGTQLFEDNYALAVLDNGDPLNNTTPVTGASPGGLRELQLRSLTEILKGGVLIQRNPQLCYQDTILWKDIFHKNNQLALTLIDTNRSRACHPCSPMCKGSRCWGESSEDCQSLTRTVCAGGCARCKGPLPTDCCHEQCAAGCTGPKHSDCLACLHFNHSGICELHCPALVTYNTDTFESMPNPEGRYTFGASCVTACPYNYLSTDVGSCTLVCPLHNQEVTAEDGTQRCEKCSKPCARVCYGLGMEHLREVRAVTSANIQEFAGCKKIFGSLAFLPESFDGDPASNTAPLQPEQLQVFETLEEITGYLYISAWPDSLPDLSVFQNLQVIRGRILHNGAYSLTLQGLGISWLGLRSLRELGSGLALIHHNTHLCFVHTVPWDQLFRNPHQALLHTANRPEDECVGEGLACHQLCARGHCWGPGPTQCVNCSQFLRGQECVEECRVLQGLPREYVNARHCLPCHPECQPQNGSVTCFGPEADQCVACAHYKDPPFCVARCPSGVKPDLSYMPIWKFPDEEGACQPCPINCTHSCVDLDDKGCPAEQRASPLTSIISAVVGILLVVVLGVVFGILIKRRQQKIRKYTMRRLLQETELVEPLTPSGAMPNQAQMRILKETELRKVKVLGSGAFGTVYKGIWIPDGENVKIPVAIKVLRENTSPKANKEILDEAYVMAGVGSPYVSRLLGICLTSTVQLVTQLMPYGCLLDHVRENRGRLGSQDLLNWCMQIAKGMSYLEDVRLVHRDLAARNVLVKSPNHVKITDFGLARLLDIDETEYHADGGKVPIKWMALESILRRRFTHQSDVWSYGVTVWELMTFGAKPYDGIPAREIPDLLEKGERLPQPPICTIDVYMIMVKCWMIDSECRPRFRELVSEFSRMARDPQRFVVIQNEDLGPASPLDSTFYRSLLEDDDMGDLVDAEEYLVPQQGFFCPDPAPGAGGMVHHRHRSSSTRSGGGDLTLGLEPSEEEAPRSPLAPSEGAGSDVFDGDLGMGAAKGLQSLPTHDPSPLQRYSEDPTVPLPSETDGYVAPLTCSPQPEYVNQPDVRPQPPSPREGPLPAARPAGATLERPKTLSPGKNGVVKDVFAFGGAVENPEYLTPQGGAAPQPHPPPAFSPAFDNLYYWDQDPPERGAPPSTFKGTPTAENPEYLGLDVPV
Chain of Pantothenate synthetase (Mycobacterium tuberculosis (strain ATCC 25618 / H37Rv)) (P9WIL5 whole entry, looked up): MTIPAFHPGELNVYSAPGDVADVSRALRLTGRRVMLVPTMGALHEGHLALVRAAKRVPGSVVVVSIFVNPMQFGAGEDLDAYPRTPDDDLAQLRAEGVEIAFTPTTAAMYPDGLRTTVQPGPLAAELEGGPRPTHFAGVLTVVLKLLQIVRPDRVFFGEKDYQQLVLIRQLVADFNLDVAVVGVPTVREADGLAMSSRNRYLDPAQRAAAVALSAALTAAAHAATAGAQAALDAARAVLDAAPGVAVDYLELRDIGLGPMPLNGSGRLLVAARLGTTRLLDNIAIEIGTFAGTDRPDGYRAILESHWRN

| Structure (SMILES) | inhibition [1] | viability [2] | Her2 level [3] | viability [4] | viability [5] | viability [6] | differential viability (reversal) ([7]; H69AR cells + 2 uM doxorubicin) | viability [7, 10] | viability [7, 11] | inhibition [8] | inhibition [9] |
| --- | --- | --- | --- | --- | --- | --- | --- | --- | --- | --- | --- |
| CCOP(=S)(OCC)c1ccc(N(C)C)cc1 | 0% (inactive) | 92.5% | 104% (inactive) | 92.5% (inactive) | 93.6% (inactive) | 78.3% (inactive) | -9.22% (inactive) | 87.5% | 78.3% | 4.29% (inactive) | -12.1% (inactive) |
| CC(=O)N1CC(=O)Nc2ccc(Cl)cc2C1c1ccc(F)cc1 (stereo not given) | 0% (inactive) | 92.5% | 102% (inactive) | 92.5% (inactive) | 88.5% (inactive) | 97.5% (inactive) | 25.5% (inactive) | 72% | 97.5% | -3.29% (inactive) | -3.45% (inactive) |
| O=c1c2ccccc2nc(CSc2ncnc3nc[nH]c23)n1-c1ccccc1 | 0% (inactive) | 96% | 97.5% (inactive) | 96% (inactive) | 87.6% (inactive) | 80.9% (inactive) | -8.74% (inactive) | 89.6% | 80.9% | -1.92% (inactive) | -10.5% (inactive) |
| O=C(O)c1nonc1-c1nonc1C(=O)O | 0% (inactive) | 99% | 114% (inactive) | 99% (inactive) | 100% (inactive) | 99% (inactive) | 1.51% (inactive) | 97.5% | 99% | -1.97% (inactive) | 6.39% (inactive) |
| COc1ccc(S(=O)(=O)NC(CC(=O)N2CCC3(CC2)OCCO3)c2ccco2)cc1 (stereo not given) | 0% (inactive) | 134% | 106% (inactive) | 134% (inactive) | 101% (inactive) | 93.9% (inactive) | 5.91% (inactive) | 88% | 93.9% | -8.77% (inactive) | -0.48% (inactive) |
| COC(=O)c1ccccc1-n1c(C)nc2ccccc2c1=O | 4% (inactive) | 90% | 105% (inactive) | 90% (inactive) | 111% (inactive) | 98.5% (inactive) | 3.37% (inactive) | 95.2% | 98.5% | -2.5% (inactive) | -5.97% (inactive) |
| COc1ccccc1N(CC(=O)NC1CCCCC1)C(=O)c1cnn(C(C)C)c1 | 7% (inactive) | 96.5% | 104% (inactive) | 96.5% (inactive) | 103% (inactive) | 106% (inactive) | 8.82% (inactive) | 97.2% | 106% | 1.08% (inactive) | -5.24% (inactive) |
| Nc1ccnn1C1CCNCC1 | 2% (inactive) | 88.5% | 105% (inactive) | 88.5% (inactive) | 97% (inactive) | 107% (inactive) | 5.6% (inactive) | 102% | 107% | -4.25% (inactive) | -2.06% (inactive) |
| CCn1nc(-c2ccccc2)nc2c(=O)n(C)c(=O)nc1-2 | 0% (inactive) | 106% | 93% (inactive) | 106% (inactive) | 2.75% (active) | 1.38% (active) | 0.5% (inactive) | 0.875% | 1.38% | 98.4% (active) | 100% (active) |
| COc1ccc(C(=O)N2CCCC2=O)cc1 | 10% (inactive) | 110% | 94.5% (inactive) | 110% (inactive) | 119% (inactive) | 103% (inactive) | 13.5% (inactive) | 89.1% | 103% |  |  |
| C[N+]1(C)[C@@H]2CC[C@H]1CC(OC(=O)C(CO)c1ccccc1)C2 (stereo not given in full) | 6% (inactive) and 13% (inactive) | 97.5% and 140% | 100% (inactive) and 106% (inactive) | 97.5% (inactive) and 140% (inactive) | 103% (inactive) and 106% (inactive) | 100% (inactive) and 112% (inactive) | 4.59% (inactive) and 7.77% (inactive) | 95.6% and 104% | 100% and 112% |  |  |
| CCCCOc1ccc(CN2CCN(CCO)CC2)cc1 | 0% (inactive) | 74% | 91.5% (inactive) | 74% (inactive) | 94.7% (inactive) | 90.1% (inactive) | 12.2% (inactive) | 77.9% | 90.1% | 1.17% (inactive) | -1.64% (inactive) |
| CCOC(=O)C1CCCCC12C(C#N)=C(N)Oc1n[nH]c(C)c12 (stereo not given) | 0% (inactive) | 91.5% | 94.5% (inactive) | 91.5% (inactive) | 96% (inactive) | 93.3% (inactive) | -6.3% (inactive) | 99.6% | 93.3% | 0.66% (inactive) | 25.1% (inactive) |
| Cn1c(=O)cc(SCC(=O)N2CCC3(CC2)OCCO3)c2ccc(Cl)cc21 | 9% (inactive) | 116% | 94.5% (inactive) | 116% (inactive) | 87.6% (inactive) | 79.1% (inactive) | 8.79% (inactive) | 70.3% | 79.1% | -3.03% (inactive) | 1.77% (inactive) |
